FN deposition inh: fibronectin deposition inhibition; AID 743247; hit rate 0.086% among 350,000; AH1F fibroblasts, Alexa488-fibronectin deposition fluorescence, overnight; inhibition, % at 12.6 µM;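 active = mean inhibition across replicates of 30% or more, regardless of how many single replicates reach that level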;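 also: positive control wells lacked labelled fibronectin entirely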
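Assay system: AH1F fibroblast monolayer, labelled fibronectin deposition. Amount: 10000 cells per well. Also added: labelled fibronectin 24 nM. Compound: single-point pinned compound. Incubation: cell attachment 1 h, compound and FN exposure overnight. Detection: fluorescence after three HBSS washes, excitation 485 nm, emission 525 nm. Read-out: inhibition of fibronectin deposition signal.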
ABHD5-PLIN5 inh: ABHD5-PLIN5 protein interaction inhibition. Q00G26+Q8WTS1. Split G. princeps luciferase complementation, luminescence, 4 h. inhibition, % at 4 µM. hit rate 0.78% among 360,000. AID 602281;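 active = inhibition above the mean inhibition across every tested compound plus 3 SD, cut at about 22% in these data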;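 also: 0% = DMSO only wells and the 100% control is not disclosed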
APOBEC3G inh: inhibitors of human APOBEC3G DNA deaminase. Q9HC16. inhibition, % at 20 µM. recombinant A3G, ssDNA deamination FAM/TAMRA fluorescence. AID 493012. hit rate 0.28% among 330,000;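 active = inhibition of at least 40% at 20 µM, with no more than 30% in the related APOBEC3A deaminase screen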;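 also: plate controls were DMSO wells with A3G for no effect and wells lacking A3G enzyme for full effect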
Target sequence (Q9HC16 whole entry, looked up): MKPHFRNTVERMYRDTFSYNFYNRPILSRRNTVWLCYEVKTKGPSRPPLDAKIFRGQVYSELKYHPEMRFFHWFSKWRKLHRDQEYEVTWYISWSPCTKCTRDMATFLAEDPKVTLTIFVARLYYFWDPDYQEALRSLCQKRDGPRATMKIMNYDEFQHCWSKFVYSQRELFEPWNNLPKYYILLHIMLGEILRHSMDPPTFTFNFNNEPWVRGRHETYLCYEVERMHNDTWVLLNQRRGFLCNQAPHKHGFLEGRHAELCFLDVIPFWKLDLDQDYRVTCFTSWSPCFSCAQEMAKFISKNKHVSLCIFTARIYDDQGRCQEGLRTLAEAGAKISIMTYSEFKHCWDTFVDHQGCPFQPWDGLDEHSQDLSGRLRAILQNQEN
APOBEC3A inh: inhibitors of human APOBEC3A DNA deaminase; P31941; inhibition, % at 20 µM; AID 493011; recombinant A3A, FAM/TAMRA ssDNA deamination fluorescence; hit rate 0.41% among 330,000;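 active = at least 40% inhibition at 20 µM here, with at most 30% in a related deaminase screen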;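 also: plate controls were A3A with DMSO for no effect and wells lacking A3A enzyme for full effect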
Target sequence (P31941 whole entry, looked up): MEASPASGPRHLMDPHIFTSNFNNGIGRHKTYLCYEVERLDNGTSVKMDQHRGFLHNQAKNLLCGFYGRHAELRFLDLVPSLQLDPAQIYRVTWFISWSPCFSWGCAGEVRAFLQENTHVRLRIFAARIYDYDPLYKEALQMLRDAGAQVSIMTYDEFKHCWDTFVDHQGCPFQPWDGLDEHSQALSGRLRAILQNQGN
APOBEC3A confirm: confirmation of human APOBEC3A DNA deaminase inhibitors | shares compounds with APOBEC3A inh | recombinant A3A, ssDNA deaminase UDG fluorescence assay | inhibition, % at 20 µM | hit rate 63% among 1,400;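 active = inhibition reaching a set limit, 80% of the first screen's cutoff, at 20 µM in any replicate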;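 also: plate controls were DMSO wells with A3A for no effect and wells lacking A3A enzyme for full effect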
UDG ctr A3A: UDG inhibition in APOBEC3A counter-screen; shares compounds with APOBEC3A inh; UDG counterscreen, FAM/TAMRA uracil oligo fluorescence; inhibition, % at 20 µM; 1,000 tested, under 10 active; call rule not given here
* hit, by the source's call; · = no result shown. This is a sample that favours compounds with a hit; in the whole collection about 1.2% have one here.

SMILES	FN deposition inh	ABHD5-PLIN5 inh	APOBEC3G inh	APOBEC3A inh	APOBEC3A confirm	UDG ctr A3A
C=CCn1c(C)c(/C=C/c2cc[n+](C)cc2)c2ccccc21	-133	9	-5	42*	59*	-14
Cc1cc(N2CCC(C)CC2)c(F)cc1[N+](=O)[O-]	5	6	-4	-2	·	·
CO[C@H]1CN(C)C(=O)c2ccc(NC(=O)c3ccc(F)cc3)cc2OC[C@@H](C)N(C(=O)CN(C)C)C[C@@H]1C	-15	·	·	·	·	·
COc1ccc(CCCC(=O)NC2CCCCC2C)c(C)c1 (configuration not stated)	·	-2	29	71*	71*	3
COC(=O)[C@]12CCCCC=C1N(CCC1=CCCCC1)C(=O)[C@H](CC(=O)NCc1ccc(C)o1)C2	5	4	·	·	·	·
CN1C(=O)c2cc(NC(=O)c3cscn3)ccc2OC[C@@H]2O[C@@H](CC(=O)N3CCOCC3)CC[C@H]21	1	·	·	·	·	·
CC1=NN(c2cccc(C(=O)O)c2)C(=O)/C1=C\C=C\c1ccco1	·	14	92	100	·	·
Cc1ccc(S(=O)(=O)N2CCN(C(=O)COC(=O)CCOc3ccccc3C)CC2)c(C)c1	0	0	15	47*	62*	-1
Cc1cccc2nc3ccccc3cc12	8	-6	-3	1	·	·
O=C(CSc1nnc(NC(=O)c2ccccc2C(=O)O)s1)Nc1ccccc1Cl	-5	-4	11	60*	46*	-3
O=C(O)c1cc(O)c2c(c1)C(=O)c1cc(O)cc(O)c1C2=O	·	-2	28	67*	59*	0
CC(C)NC(=O)N(C)C[C@H]1Oc2ccc(N(C)C)cc2C(=O)N(C)C[C@H]1C	-13	·	·	·	·	·
O=C(Cn1cc(COc2cc(F)cc(F)c2)nn1)c1ccc(O)cc1	-1	3	·	·	·	·
CC(=O)N1CC[C@@H]2[C@H]1c1cc(-c3ccc(C#N)cc3)ccc1N(C)[C@H]2CO	12	·	·	·	·	·
O=C(C1COc2ccccc2O1)N1CCc2ccccc21 (configuration not stated)	·	-1	15	43*	36*	1
CO[C@@H]1CN(C)C(=O)c2ccc(NC(=O)c3cnccn3)cc2OC[C@H](C)N(C(C)=O)C[C@@H]1C	3	·	·	·	·	·
COC(=O)CCC(=O)OC1(C)C(=O)C=C2C=C(C3CC3)N(C3CCCCC3)C=C2C1=O (configuration not stated)	3	-13	-9	48*	-5	-2
CO[C@H]1CN(C)C(=O)c2ccc(NC(=O)C3CCCC3)cc2OC[C@@H](C)N(C(C)=O)C[C@@H]1C	-15	·	·	·	·	·
Cc1ccc(S(=O)(=O)Nc2ccc3c(c2)C(=O)N([C@H](C)CO)C[C@@H](C)[C@@H](CN(C)C(=O)Nc2c(C)noc2C)O3)cc1	-4	·	·	·	·	·
Cc1ccc(N(C)C(=O)n2cnc3ccccc32)cc1	-7	1	-6	52*	-1	-3
CC(C)NC(=O)N(C)C[C@@H]1Oc2ccc(N(C)C)cc2CC(=O)N(C)C[C@@H]1C	-18	·	·	·	·	·
COc1ccc(S(=O)(=O)N(CCc2ccccc2)CC(=O)NC(C)C)cc1	2	-3	11	50*	48*	2
O=C(C[C@@H]1CC[C@@H]2[C@H](COC[C@H](O)CN2S(=O)(=O)c2ccccc2F)O1)NCc1ccccc1Cl	-5	·	·	·	·	·
Cc1ccccc1NC(=O)C1c2cccc[n+]2CC(=O)N1c1c(C)cccc1C (configuration not stated)	5	-2	17	40*	18	·
CN(c1ccc(C(=O)Nc2cccnc2)cc1)S(=O)(=O)c1ccccc1	1	-10	2	52*	28	·
SMILES	FN deposition inh	ABHD5-PLIN5 inh	APOBEC3G inh	APOBEC3A inh	APOBEC3A confirm	UDG ctr A3A
C/C(N)=C(/C#N)C(=O)CSc1nc2ccccc2c(=O)n1Cc1ccc(F)cc1	14	4	15	47*	26	·
CCCC#Cc1ccc([C@H]2[C@H](CO)N3C(=O)CN(C(=O)Nc4cccc(F)c4)C[C@@H]23)cc1	-10	·	·	·	·	·
CCOC(=O)N(C)C[C@H]1OCc2ccccc2-c2ccccc2C(=O)N([C@H](C)CO)C[C@H]1C	-6	·	·	·	·	·
C/C(=C\c1ccc(N)cc1)c1nc2ccccc2[nH]1	2	-2	-6	1	·	·
C[C@H]1CCCCO[C@@H](CN(C)Cc2ccccc2)[C@@H](C)CN([C@@H](C)CO)C(=O)c2cc(NS(=O)(=O)c3ccc(F)cc3)ccc2O1	-6	·	·	·	·	·
Cc1ccc2c(CC(=O)OCc3cc(=O)n4c(n3)sc3ccccc34)coc2c1	·	5	10	44*	26	·
CC(C)(C)c1ccc(NC(=O)C2=CN3CCS(=O)(=O)N=C3C=C2)cc1	·	-1	9	51*	71*	-4
COc1ccc(C(=O)N2CCc3cc(OC)c(OC)cc3C2c2ccc(OC)c(OC)c2)cc1OC (configuration not stated)	3	0	-9	59*	6	6
CNC[C@H]1Oc2ccc(NC(=O)Nc3ccc4c(c3)OCO4)cc2CC(=O)N([C@@H](C)CO)C[C@H]1C	6	·	·	·	·	·
C[N+]1(CC(=O)OCCCC2CCCCC2)CCCC1	·	-6	15	69*	76*	-1
CC(=O)c1ccc[n+](CC(=O)NC(C)c2ccccc2)c1 (configuration not stated)	-6	3	10	62*	64*	-3
CC(C)CC1CCCCC1OC(=O)C[N+]1(C)CCCCC1 (configuration not stated)	0	3	20	81*	75*	-3
C[C@@H]1CN([C@H](C)CO)C(=O)c2cc(NC(=O)Nc3ccccc3)ccc2O[C@@H]1CN(C)S(=O)(=O)c1ccc(F)cc1	7	·	·	·	·	·
Cc1ccc(NC(=O)c2ccccc2CCc2ccccc2)c(C)c1	·	2	2	100*	4	·
C=CCn1c(SCC(=O)Nc2ccccc2)nc2scc(-c3cccs3)c2c1=O	·	3	0	1	·	·
CCN(CC)C(=O)Cn1c(C)c(/C=C/c2cc[n+](C)cc2)c2ccccc21	4	4	17	64*	62*	-5
CC1CCN(C(=O)c2ncn(C)c2C(=O)N2CCC(C)CC2)CC1	-5	2	20	55*	69*	-2
CCOc1ccc(NC(C(=O)Nc2cccc(C(C)=O)c2)c2ccccc2)cc1 (configuration not stated)	0	4	-3	43*	-11	-3
CCC(=O)Nc1ccc2c(c1)C(=O)N(C)[C@@H]1CC[C@@H](CC(=O)N3CCCCC3)O[C@H]1CO2	-7	·	·	·	·	·
COc1ccc(/C=N/NC(=O)c2ccc(C)cc2)cc1CN1CCN(c2ccc(F)cc2)CC1	·	0	-9	-3	·	·
CCCC(=O)N(c1ccc2oc(=O)sc2c1)S(=O)(=O)c1ccccc1	·	8	-3	-2	·	·
CCOC(=O)C1CCN(C(=O)C(C)Sc2nnc3ccccn23)CC1 (configuration not stated)	1	1	-1	60*	7	3
CC(C)(C)[S@@](=O)N1Cc2cc(C(=O)NC3CCCC3)nc(-c3cccc(Br)c3)c2[C@H]1CCO	-9	·	·	·	·	·
Cc1ccccc1S(=O)(=O)N1CC[C@@H]2[C@H](CO)Nc3ccc(-c4ccccc4)cc3[C@@H]21	0	·	·	·	·	·

Screening data from PubChem BioAssay.
